Source: ChEMBL document CHEMBL1165950, “Design and synthesis of new potent anticancer pyrazoles with high FLT3 kinase inhibitory selectivity” (Bioorg Med Chem, 2010)

Tests used:
Assay type in all cases: functional
SF-295 = experiment: Cytotoxicity against human SF295 cells assessed as cell growth at 1 uM after 48 hrs by sulforhodamine B assay; settings: SF-295, 48 h, read-out: Activity
M14 [1] = experiment: Cytotoxicity against human M14 cells assessed as cell growth at 100 nM after 48 hrs by sulforhodamine B assay; settings: M14, 48 h, read-out: Activity
HOP-92 = experiment: Growth inhibition of human HOP92 cells after 48 hrs by sulforhodamine B assay; settings: HOP-92, 48 h
Outline: (§1)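 NCI 60-cell screen, five-dose mode. Cells grown in RPMI 1640 with 5% FBS and 2 mM L-glutamine and plated at 5000-40,000 cells/well according to doubling time. After 24 h preincubation, a Tz plate was TCA-fixed. Five concentrations (10-fold or 1/2 log dilutions) were applied for 48 h at 37 °C. SRB staining read at 515 nm. IC50 taken from [(Ti-Tz)/(C-Tz)]×100 = 50.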

SK-MEL-2 [2] = experiment: Growth inhibition of human SK-MEL-2 cells after 48 hrs by sulforhodamine B assay; settings: SK-MEL-2, 48 h; outline: as §1
U-251 [3] = experiment: Cytotoxicity against human U251 cells assessed as cell growth at 0.001 uM after 48 hrs by sulforhodamine B assay; settings: U-251, 48 h, read-out: Activity
SK-MEL-5 [4] = experiment: Cytotoxicity against human SK-MEL-5 cells assessed as cell growth at 10 uM; settings: read-out: Activity
Outline: (§2)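 NCI-60 screen: cells grown in RPMI 1640 with 5% FBS and 2 mM L-glutamine, plated at 5000–40,000 cells/well according to doubling time, and preincubated 24 h at 37 °C, 5% CO2. The single 10 µM dose (DMSO stock) was added, then incubated 48 h. Cells were TCA-fixed and stained with 0.4% SRB, read at 515 nm, and growth % calculated against time-zero and control plates.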

M14 [5] = experiment: Cytotoxicity against human M14 cells assessed as cell growth at 1 uM after 48 hrs by sulforhodamine B assay; settings: M14, 48 h, read-out: Activity
COLO 205 = experiment: Cytotoxicity against human COLO205 cells assessed as cell growth at 10 uM; settings: read-out: Activity
Outline: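 Single-dose NCI-60 screen at 10 µM. Cells were grown in RPMI 1640 with 5% FBS and 2 mM L-glutamine, then treated for 48 h at 37 °C. Protein was measured by SRB staining with absorbance at 515 nm. Percentage growth was recorded, and inhibition percentage was calculated as 100 minus growth percentage.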

NCI-H322M = experiment: Cytotoxicity against human NCI-H322M cells assessed as cell growth at 100 nM after 48 hrs by sulforhodamine B assay; settings: read-out: Activity
HOP-62 = experiment: Cytotoxicity against human HOP62 cells assessed as cell growth at 100 nM after 48 hrs by sulforhodamine B assay; settings: HOP-62, 48 h, read-out: Activity
SK-MEL-2 [6] = experiment: Cytotoxicity against human SK-MEL-2 cells assessed as cell growth at 10 uM after 48 hrs by sulforhodamine B assay; settings: SK-MEL-2, 48 h, read-out: Activity
[7] = Growth inhibition of human Hs 578T cells after 48 hrs by sulforhodamine B assay; outline: as §1
MOLT-4 = experiment: Cytotoxicity against human MOLT4 cells assessed as cell growth at 10 uM; settings: read-out: Activity; outline: as §2
SNB-75 = experiment: Cytotoxicity against human SNB75 cells assessed as cell growth at 0.01 uM after 48 hrs by sulforhodamine B assay; settings: SNB-75, 48 h, read-out: Activity
SF-268 = experiment: Cytotoxicity against human SF268 cells assessed as cell growth at 10 uM after 48 hrs by sulforhodamine B assay; settings: SF-268, 48 h, read-out: Activity
SN12C = experiment: Cytotoxicity against human SN12C cells assessed as cell growth at 100 nM after 48 hrs by sulforhodamine B assay; settings: read-out: Activity
A549 [8] = experiment: Cytotoxicity against human A549 cells assessed as cell growth at 1 uM after 48 hrs by sulforhodamine B assay; settings: A549, 48 h, read-out: Activity
Outline: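 NCI-60 five-dose screen. Cells were grown in RPMI 1640 with 5% FBS and 2 mM L-glutamine, plated at 5000–40,000 cells/well and preincubated for 24 h. Time-zero plates were TCA-fixed. DMSO-solubilized drug was added at five concentrations (10-fold or ½-log serial dilutions) for 48 h at 37 °C, 5% CO2. Cells were TCA-fixed, stained with 0.4% SRB and read at 515 nm. Percent growth used time-zero, control and test absorbances.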

U-251 [9] = experiment: Cytotoxicity against human U251 cells assessed as cell growth at 10 uM after 48 hrs by sulforhodamine B assay; settings: U-251, 48 h, read-out: Activity
IGROV-1 [10] = experiment: Growth inhibition of human IGROV1 cells after 48 hrs by sulforhodamine B assay; settings: IGROV-1, 48 h; outline: as §1
IGROV-1 [11] = experiment: Cytotoxicity against human IGROV1 cells assessed as cell growth at 0.001 uM after 48 hrs by sulforhodamine B assay; settings: IGROV-1, 48 h, read-out: Activity
OVCAR-4 = experiment: Cytotoxicity against human OVCAR4 cells assessed as cell growth at 10 uM after 48 hrs by sulforhodamine B assay; settings: OVCAR-4, 48 h, read-out: Activity
A549 [12] = experiment: Growth inhibition of human A549 cells after 48 hrs by sulforhodamine B assay; settings: A549, 48 h
Outline: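 NCI five-dose SRB assay in RPMI 1640 with 5% FBS and 2 mM L-glutamine. Cells were preincubated 24 h, then exposed 48 h at 37 °C to five concentrations (10-fold or half-log serial dilutions from DMSO stocks). TCA fixation, SRB staining, and absorbance at 515 nm followed. IC50 was taken where [(Ti−Tz)/(C−Tz)]×100 = 50, with Tz as time-zero cell density.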

SK-MEL-5 [13] = experiment: Cytotoxicity against human SK-MEL-5 cells assessed as cell growth at 100 nM after 48 hrs by sulforhodamine B assay; settings: SK-MEL-5, 48 h, read-out: Activity
OVCAR-3 = experiment: Cytotoxicity against human OVCAR-3 cells assessed as cell growth at 0.001 uM after 48 hrs by sulforhodamine B assay; settings: OVCAR-3, 48 h, read-out: Activity
HL-60(TB) = experiment: Cytotoxicity against human HL-60(TB) cells assessed as cell growth at 0.01 uM after 48 hrs by sulforhodamine B assay; settings: HL-60, 48 h, read-out: Activity
Outline: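 NCI 60-cell panel. Cells are grown in RPMI 1640 with 5% FBS and 2 mM L-glutamine, seeded at 5000–40,000 cells/well according to doubling time, and preincubated 24 h. Time-zero plates are TCA-fixed. Compound from DMSO stock is given at five 10-fold or 1/2-log concentrations for 48 h at 37 °C, 5% CO2. Suspension cells are fixed with 80% TCA (final 16%) and SRB-stained, with absorbance at 515 nm. Percent growth is derived from Tz, control and test readings.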

[14] = read-out: LC50 (the source's name)

COc1cc(C)cc(-c2nn(CC#N)cc2-c2ccnc(-c3ccc(N(C)C)cc3)c2)c1
growth at 1 µM (SF-295): -7%
growth at 0.1 µM (M14 [1]): -12%
GI50 (HOP-92): 0.557 µM
TGI (HOP-92): 26.6 µM
CC50 (HOP-92; [14]): > 100 µM
GI50 (SK-MEL-2 [2]): 1.01 µM
TGI (SK-MEL-2 [2]): 45.5 µM
CC50 (SK-MEL-2 [2]; [14]): > 100 µM
growth at 0.001 µM (U-251 [3]): 94%
growth at 10 µM (SK-MEL-5 [4]): 2.26%
growth at 1 µM (M14 [5]): -7%
growth at 10 µM (COLO 205): -73.2%
growth at 0.1 µM (NCI-H322M): 49%
growth at 0.1 µM (HOP-62): 16%
growth at 10 µM (SK-MEL-2 [6]): -12%
GI50 [7]: 0.264 µM
TGI [7]: 0.695 µM
CC50 [7, 14]: > 100 µM
growth at 10 µM (MOLT-4): 16%
growth at 0.01 µM (SNB-75): 98%
growth at 10 µM (SF-268): -32%
growth at 0.1 µM (SN12C): 44%
growth at 1 µM (A549 [8]): 14%
growth at 10 µM (U-251 [9]): -32%
GI50 (IGROV-1 [10]): 0.402 µM
TGI (IGROV-1 [10]): 30.1 µM
CC50 (IGROV-1 [10]; [14]): > 100 µM
growth at 0.001 µM (IGROV-1 [11]): 103%
growth at 10 µM (OVCAR-4): 15%
GI50 (A549 [12]): 0.583 µM
LC50 (A549 [12]): > 100 µM
TGI (A549 [12]): 483 µM
growth at 0.1 µM (SK-MEL-5 [13]): -22%
growth at 0.001 µM (OVCAR-3): 106%
growth at 0.01 µM (HL-60(TB)): 97%
